Measured values reported in PMC12435242 (Proceedings of the National Academy of Sciences of the …, 2025).

Experiments:
[1] = tested on: all SV2 members (SV2s); details: cited from earlier work
[2] = tested on: SV2A compared to SV2B and SV2C; details: cited from earlier work
[3] = molecular target: SV2A-W300A (Homo sapiens, UniProt Q7L0J3, W300A); assay: 3H-LEV binding with or without UCB1244283, primary site mutant
[4] = molecular target: SV2A-D670A (Homo sapiens, UniProt Q7L0J3, D670A); assay: as above
[5] = molecular target: SV2A G659N mutant (Homo sapiens, UniProt Q7L0J3, G659N); assay: 3H-LEV filter binding, concentration-response of UCB1244283; details: 3H-LEV 3.3 µM
How it was run: (§1)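 Membranes came from tsA201 cells transfected with PEI and harvested at 48–60 h. Cells expressed human SV2A mutants lacking residues 1–64, tagged C-terminally with mVenus/TwinStrep/His10. Equal protein per FSEC was used. Incubation was 45 min on ice with 3H-LEV 3.3 µM plus test compound, 1 nM–30 µM final. Nonspecific binding was set with 1 mM unlabeled PSL. Filtration used 1% PEI-soaked glass-fibre filters, with an ice-cold TBS150 wash, then scintillation counting. Assays were run in triplicate and fitted to a three-parameter log(agonist)–response curve.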

[6] = tested on: sound-sensitive mice; details: cited from earlier work
[7] = molecular target: SV2A-G659C (Homo sapiens, UniProt Q7L0J3, G659C); assay: 3H-LEV filter binding, concentration-response of UCB1244283
[8] = tested on: PSL-bound SV2A complex; details: cited from earlier work
[9] = molecular target: SV2A-F188A (Homo sapiens, UniProt Q7L0J3, F188A); assay: 3H-LEV filter binding, concentration-response of UCB1244283
How it was run: (§2)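 Human SV2AΔ64 (C-terminal mVenus/TwinStrep/His10), wild-type or point mutant, PEI-transfected into suspension tsA201 cells. Membranes harvested 48–60 h later and loaded at equal SV2A by FSEC. Incubated 45 min on ice with 3.3 µM 3H-LEV and test compound 1 nM–30 µM; nonspecific binding defined with 1 mM PSL. PEI-soaked glass-fibre filtration, scintillation counting. EC50 by three-parameter log(agonist) fit; triplicate; mean ± SEM.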

[10] = molecular target: SV2A-F184A (Homo sapiens, UniProt Q7L0J3, F184A); assay: as above
How it was run: as §2

[11] = molecular target: SV2A A308S mutant (Homo sapiens, UniProt Q7L0J3, A308S); assay: 3H-LEV filter binding, concentration-response of UCB1244283; details: 3H-LEV 3.3 µM
How it was run: as §1

[12] = molecular target: SV2A L655Q mutant (Homo sapiens, UniProt Q7L0J3, L655Q); assay: as above; details: 3H-LEV 3.3 µM
How it was run: as §1

[13] = molecular target: wild-type SV2A (SV2AΔ64-mVenus) (Homo sapiens, UniProt Q7L0J3); assay: 3H-LEV filter binding, concentration-response of UCB1244283
How it was run: as §2

[14] = tested on: SV2A in human brain membranes; details: cited from earlier work
[15] = tested on: SV2A; details: cited from earlier work
[16] = molecular target: SV2A T465A mutant (Homo sapiens, UniProt Q7L0J3, T465A); assay: 3H-LEV filter binding, concentration-response of UCB1244283; details: 3H-LEV 3.3 µM
How it was run: as §1

[17] = molecular target: SV2A (Homo sapiens, UniProt Q7L0J3); assay: 3H-UCB-J binding with or without UCB1244283; details: Kd of 3H-UCB-J binding to SV2A
[18] = by slowing the rate of dissociation

SV2A-F184A, sequence (Q7L0J3 65-742 F184A limits assumed): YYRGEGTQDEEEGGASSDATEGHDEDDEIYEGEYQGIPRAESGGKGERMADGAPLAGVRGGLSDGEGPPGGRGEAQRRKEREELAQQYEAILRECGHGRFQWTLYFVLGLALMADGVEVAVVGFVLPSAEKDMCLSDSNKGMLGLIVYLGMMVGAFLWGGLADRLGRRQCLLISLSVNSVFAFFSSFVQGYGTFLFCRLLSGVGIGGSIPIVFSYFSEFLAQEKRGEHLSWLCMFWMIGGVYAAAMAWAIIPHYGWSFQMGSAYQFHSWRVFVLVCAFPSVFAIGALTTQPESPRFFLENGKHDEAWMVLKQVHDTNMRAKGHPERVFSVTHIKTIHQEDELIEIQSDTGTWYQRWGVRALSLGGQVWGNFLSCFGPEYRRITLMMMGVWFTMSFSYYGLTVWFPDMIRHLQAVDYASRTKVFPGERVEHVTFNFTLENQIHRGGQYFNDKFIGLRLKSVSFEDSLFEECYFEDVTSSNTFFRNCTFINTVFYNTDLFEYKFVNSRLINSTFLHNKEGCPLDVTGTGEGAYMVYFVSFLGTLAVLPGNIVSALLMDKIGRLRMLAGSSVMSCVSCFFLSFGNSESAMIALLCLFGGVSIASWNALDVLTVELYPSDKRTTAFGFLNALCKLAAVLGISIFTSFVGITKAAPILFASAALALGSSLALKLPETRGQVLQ
SV2A-G659C, sequence (Q7L0J3 65-742 G659C limits assumed): as the sequence (Q7L0J3 65-742 F184A limits assumed) above, with A120F, G595C counted along it
wild-type SV2A (SV2AΔ64-mVenus), sequence (Q7L0J3 65-742 limits assumed, stated change not applied): as the sequence (Q7L0J3 65-742 F184A limits assumed) above, with A120F counted along it
SV2A (Homo sapiens, UniProt Q7L0J3), sequence (Q7L0J3 65-742 limits assumed): as the sequence (Q7L0J3 65-742 F184A limits assumed) above, with A120F counted along it
SV2A-W300A, sequence (Q7L0J3 65-742 W300A limits assumed): as the sequence (Q7L0J3 65-742 F184A limits assumed) above, with A120F, W236A counted along it
SV2A-D670A, sequence (Q7L0J3 65-742 D670A limits assumed): as the sequence (Q7L0J3 65-742 F184A limits assumed) above, with A120F, D606A counted along it
SV2A-F188A, sequence (Q7L0J3 65-742 F188A limits assumed): as the sequence (Q7L0J3 65-742 F184A limits assumed) above, with A120F, F124A counted along it
SV2A L655Q mutant, sequence (Q7L0J3 65-742 L655Q limits assumed): as the sequence (Q7L0J3 65-742 F184A limits assumed) above, with A120F, L591Q counted along it
SV2A A308S mutant, sequence (Q7L0J3 65-742 A308S limits assumed): as the sequence (Q7L0J3 65-742 F184A limits assumed) above, with A120F, A244S counted along it
SV2A G659N mutant, sequence (Q7L0J3 65-742 G659N limits assumed): as the sequence (Q7L0J3 65-742 F184A limits assumed) above, with A120F, G595N counted along it
SV2A T465A mutant, sequence (Q7L0J3 65-742 T465A limits assumed): as the sequence (Q7L0J3 65-742 F184A limits assumed) above, with A120F, T401A counted along it

COCc1nn2c(CN3CC(CC(F)(F)Cl)CC3=O)c(C(F)(F)F)nc2s1 (single isomer, unassigned) [PSL]
affinity for all SV2 members [1]: nanomolar affinity

CCC[C@@H]1CC(=O)N([C@@H](CC)C(N)=O)C1 [BRV, (2S)-2-((4R)-2-oxo-4-propylpyrrolidin-1-yl)butanamide]
higher affinity for SV2A compared to SV2B and SV2C [2]: at least 100 fold

CC[C@@H](C(N)=O)N1CCCC1=O [LEV, 2S-(2-oxo-1-pyrrolidinyl)butanamide]
higher affinity for SV2A compared to SV2B and SV2C [2]: at least 100 fold | LEV binding to mutant ([3]; W300A, with or without UCB1244283): unable to measure any significant LEV binding | LEV binding to mutant ([4]; D670A, with or without UCB1244283): unable to measure any significant LEV binding

COc1ccccc1NC(=O)CC(C)Cc1cc(C)cc(C)c1 (centres unmarked) [UCB1244283, 4-(3,5-dimethylphenyl)-N-(2-methoxyphenyl)-3-methylbutanamide]
change in LEV binding on addition of UCB1244283 [5]: do not show a significant change in LEV binding | effect on maximum specific binding (Bmax) of 3H-LEV ([3]; UCB1244283 30 µM, 3H-LEV 3.3 µM, SV2A-W300A): does not enhance | protection against seizures [6]: protection against both tonic and clonic seizures | EC50 [7]: 1000 ± 800 nM | reduction in Bmax of 3H-LEV binding compared to wild-type ([7]; G659C mutant, with UCB1244283): ~ 4 fold | binding to the PSL-bound SV2A complex [8]: does not bind | effect on maximum specific binding (Bmax) of 3H-LEV ([4]; UCB1244283 30 µM, 3H-LEV 3.3 µM, SV2A-D670A): does not enhance | EC50 [9]: 70 ± 10 nM | enhancement of EC50 for UCB1244283 compared to wild-type ([9]; F188A mutant): ~9 fold | EC50 [10]: 200 ± 40 nM | enhancement of EC50 for UCB1244283 compared to wild-type ([10]; F184A mutant): ~ 3 fold | change in LEV binding on addition of UCB1244283 [11]: do not show a significant change in LEV binding | change in LEV binding on addition of UCB1244283 [12]: do not show a significant change in LEV binding | EC50 [13]: 700 ± 300 nM | increase in specific counts of 3H-LEV binding ([13]; saturating 3H-LEV (~4 µM), with vs without UCB1244283 30 µM): ~ 2 fold | effect of UCB1244283 on BRV binding [14]: increases both the Bmax and binding affinity | effect of UCB1244283 on LEV binding [14]: only increases the Bmax | increase in binding affinity for BRV on incubation of UCB1244283 with SV2A [15, 18]: 10 fold | increase in binding affinity for LEV on incubation of UCB1244283 with SV2A [15, 18]: 2.5 fold | increase in maximum binding capacity (Bmax) for BRV ([15]; with UCB1244283): 1.4 fold | increase in maximum binding capacity (Bmax) for LEV ([15]; with UCB1244283): twofold | change in LEV binding on addition of UCB1244283 [16]: do not show a significant change in LEV binding

Cc1cnccc1CN1C[C@@H](c2cc(F)c(F)c(F)c2)CC1=O [UCB-J, (4R)-1-((3-Methyl-4-pyridinyl)methyl)-4-(3,4,5-trifluorophenyl)-2-pyrrolidinone]
Kd ([17]; in the absence of UCB1244283): 5.3 ± 0.8 nM | Kd ([17]; in the presence of saturating UCB1244283): 6 ± 1 nM
